Source: ChEMBL document CHEMBL1154850, “Dragonamide E, a modified linear lipopeptide from Lyngbya majuscula with antileishmanial activity” (J Nat Prod, 2010)
One block for each compound: values may come before it. Square brackets hold non-standard residues; d marks the D form. Peptide text beside a SMILES is read from it. * marks the point of attachment. NMeF = CN[C@@H](Cc1ccccc1)C(=O)O; NMeV = CN[C@H](C(=O)O)C(C)C; X1 = C#CCCCC[C@H](C)C(=O)*; X2 = C#CCCC/C=C(\C)C(=O)*

Key:
Assay type in all cases: functional, organism-based
[1] = system: Trypanosoma cruzi; test: Antiparasitic activity against Trypanosoma cruzi Tulahuen C4 infected african green monkey Vero cells expressing beta-galctosidase after 5 days; conditions: 120 h
Method in brief: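 Parasite is a transgenic β-galactosidase-expressing Trypanosoma cruzi, Tulahuen strain clone C4; assay run as in earlier work.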

[2] = system: Leishmania donovani; test: Antileishmanial activity against Leishmania donovani LD-1S/MHOM/SD/00-1S amastigotes after 72 hrs by PicoGreen fluorescence assay
Method in brief: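 Axenic amastigotes of WHO reference strain LD-1S/MHOM/SD/00-strain 1S; assay run as in earlier work.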

[3] = system: Plasmodium falciparum; test: Antimalarial activity against chloroquine-resistant Plasmodium falciparum Indochina W2 infected human erythrocytes assessed as uptake of PicoGreen after 48 hrs; conditions: Indochina W2, 48 h

IC50 [1]: 13.5 µM
Compound: CC1CS(=O)(=O)CCN1/N=C/c1ccc([N+](=O)[O-])o1 (centres undefined) [NIFURTIMOX]

Compound: C[C@@H]1[C@H](O)[C@@H](C)/C=C/C=C/C=C/C=C/C=C/C=C/C=C/[C@H](O[C@@H]2O[C@H](C)[C@@H](O)[C@H](N)[C@@H]2O)C[C@@H]2O[C@](O)(C[C@@H](O)C[C@@H](O)[C@H](O)CC[C@@H](O)C[C@@H](O)CC(=O)O[C@H]1C)C[C@H](O)[C@H]2C(=O)O [AMPHOTERICIN B]
IC50 [2]: 0.1 µM

Compound: C#CCCCC[C@H](C)C(=O)N(C)[C@H](C(=O)N(C)[C@H](C(=O)N(C)[C@H](C(=O)N(C)[C@H](C(N)=O)C(C)C)C(C)C)C(C)C)C(C)C [DRAGONAMIDE B] (X1-[NMeV][NMeV][NMeV][NMeV]-NH2)
IC50 [2]: > 10 µM
IC50 [3]: > 10 µM
IC50 [1]: > 10 µM

Compound: C#CCCCC[C@H](C)C(=O)N(C)[C@H](C(=O)N(C)[C@H](C(=O)N(C)[C@H](C(=O)N(C)[C@@H](Cc1ccccc1)C(N)=O)C(C)C)C(C)C)C(C)C [DRAGONAMIDE A] (X1-[NMeV][NMeV][NMeV][NMeF]-NH2)
IC50 [2]: 6.5 µM
IC50 [3]: > 10 µM
IC50 [1]: > 10 µM

Compound: C#CCCC/C=C(\C)C(=O)N(C)[C@H](C(=O)N(C)[C@H](C(=O)N(C)[C@H](C(=O)N(C)[C@@H](Cc1ccccc1)C(N)=O)C(C)C)C(C)C)C(C)C [DRAGONAMIDE E] (X2-[NMeV][NMeV][NMeV][NMeF]-NH2)
IC50 [2]: 5.1 µM
IC50 [3]: > 10 µM
IC50 [1]: > 10 µM

Compound: C/C(=C\C=C\C[C@H](C)C(Cl)(Cl)Cl)C(=O)N[C@H](c1nccs1)C(C)C [HERBAMIDE B]
IC50 [2]: 5.9 µM
IC50 [3]: > 10 µM
IC50 [1]: > 10 µM
